Our source for the IC50 and inhibition values is ChEMBL document CHEMBL5661979, “Pharmacological inhibition of BMK1 suppresses tumor growth through promyelocytic leukemia protein” (Cancer Cell, 2010).

SMILES strings stand for the structures.

The target in assay [1] is Tyrosine-protein kinase ABL (Homo sapiens, UniProt P00519+P42684). In words: Inhibition of ABL1/2 in human HeLa cells lysate pre incubated for 15 mins followed by ATP acyl phosphate probe addition and measured after 10 mins by LC-MS/MS analysis. The format is subcellular. The procedure, abridged:
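HeLa cell lysates (5 mg/mL total protein) were preincubated with inhibitor at 0, 0.8, 2, 10 or 50 μM for 15 min. ATP or ADP acylphosphate probe was then added (5 μM final) for 10 min, and reactions were stopped with urea. Up to four fragment ions per kinase probe-peptide were quantified by targeted MS. % inhibition was taken relative to untreated lysate. Run in duplicate.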

The target in assay [2] is Mitogen-activated protein kinase kinase kinase 2 (Homo sapiens, UniProt Q9Y2U5). In words: Inhibition of MAP3K2 in human HeLa cells lysate pre incubated for 15 mins followed by ADP acyl phosphate probe addition and measured after 10 mins by LC-MS/MS analysis. The format is subcellular.
Mitogen-activated protein kinase kinase kinase 2, sequence (Q9Y2U5 whole entry): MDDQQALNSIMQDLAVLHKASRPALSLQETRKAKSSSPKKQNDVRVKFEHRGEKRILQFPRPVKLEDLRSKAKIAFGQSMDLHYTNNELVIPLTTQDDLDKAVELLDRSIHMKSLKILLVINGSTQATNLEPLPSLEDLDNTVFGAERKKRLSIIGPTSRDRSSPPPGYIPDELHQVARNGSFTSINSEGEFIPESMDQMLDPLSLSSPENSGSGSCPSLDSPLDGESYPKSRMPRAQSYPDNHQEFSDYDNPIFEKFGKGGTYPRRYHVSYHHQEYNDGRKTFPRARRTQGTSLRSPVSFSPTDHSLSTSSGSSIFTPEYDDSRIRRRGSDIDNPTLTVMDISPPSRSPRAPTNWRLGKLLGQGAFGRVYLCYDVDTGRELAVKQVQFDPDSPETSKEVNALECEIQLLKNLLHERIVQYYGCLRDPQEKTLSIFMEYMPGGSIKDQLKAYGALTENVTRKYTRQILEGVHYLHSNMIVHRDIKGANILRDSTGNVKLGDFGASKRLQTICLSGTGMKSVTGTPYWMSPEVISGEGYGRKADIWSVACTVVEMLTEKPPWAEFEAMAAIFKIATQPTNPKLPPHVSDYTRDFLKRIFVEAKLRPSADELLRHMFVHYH
For assay [3], the target named is Mitogen-activated protein kinase kinase kinase 1 (Homo sapiens, UniProt Q13233). In words: Inhibition of MAP3K1 in human HeLa cells lysate at 50 uM pre incubated for 15 mins followed by ADP acyl phosphate probe addition and measured after 10 mins by LC-MS/MS analysis relative to control. The format is subcellular. The following applies: time 25.0 min.
In assay [4] the target is Cyclin-dependent kinase 13 (Homo sapiens, UniProt Q14004). As to the kind of experiment: Inhibition of CHED in human HeLa cells lysate at 50 uM pre incubated for 15 mins followed by ADP acyl phosphate probe addition and measured after 10 mins by LC-MS/MS analysis relative to control. The format is subcellular. The following applies: time 25.0 min. The procedure, abridged:
(§1)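 KiNativ profiling in HeLa lysate (5 mg/mL total protein). Lysate incubated 15 min with inhibitor at 50, 10, 2, 0.8 or 0 μM. ATP or ADP acylphosphate probe then added (5 μM final) and reacted 10 min. Reaction stopped with urea and analysed by targeted MS, using up to four fragment ions per kinase peptide-probe conjugate. % inhibition taken against untreated lysate. Run in duplicate.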

The target in assay [5] is Calcium/calmodulin-dependent protein kinase type 1D (Homo sapiens, UniProt Q8IU85). In words: Inhibition of CAMK1d in human HeLa cells lysate at 50 uM pre incubated for 15 mins followed by ADP acyl phosphate probe addition and measured after 10 mins by LC-MS/MS analysis relative to control. To be noted: time 25.0 min. The assay is classed as subcellular. The procedure, abridged: (§2)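 KiNativ-type profiling in HeLa lysate (5 mg/mL total protein). Lysate preincubated 15 min with inhibitor at 50, 10, 2, 0.8 or 0 μM, then ATP or ADP acylphosphate probe added (5 μM final) for 10 min. Reaction stopped with urea and analysed by targeted MS, using up to four fragment ions per kinase peptide-probe conjugate. % inhibition calculated against untreated lysate. Duplicate reactions.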
Calcium/calmodulin-dependent protein kinase type 1D, sequence (Q8IU85 whole entry, looked up, the tested form may be a part): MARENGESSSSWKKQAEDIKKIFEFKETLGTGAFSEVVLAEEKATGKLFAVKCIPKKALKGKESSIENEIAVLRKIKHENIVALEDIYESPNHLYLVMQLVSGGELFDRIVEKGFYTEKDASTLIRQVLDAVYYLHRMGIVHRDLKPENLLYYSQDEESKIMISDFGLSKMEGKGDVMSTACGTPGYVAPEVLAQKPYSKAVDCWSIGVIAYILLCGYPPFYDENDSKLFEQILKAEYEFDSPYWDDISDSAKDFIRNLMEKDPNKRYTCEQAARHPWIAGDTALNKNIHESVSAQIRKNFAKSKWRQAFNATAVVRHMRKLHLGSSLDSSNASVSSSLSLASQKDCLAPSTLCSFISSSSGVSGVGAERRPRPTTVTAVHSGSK

The target of assay [6] is T1, Mixed lineage kinase domain-like protein (Homo sapiens) (UniProt Q8NB16).
T1 sequence (whole entry): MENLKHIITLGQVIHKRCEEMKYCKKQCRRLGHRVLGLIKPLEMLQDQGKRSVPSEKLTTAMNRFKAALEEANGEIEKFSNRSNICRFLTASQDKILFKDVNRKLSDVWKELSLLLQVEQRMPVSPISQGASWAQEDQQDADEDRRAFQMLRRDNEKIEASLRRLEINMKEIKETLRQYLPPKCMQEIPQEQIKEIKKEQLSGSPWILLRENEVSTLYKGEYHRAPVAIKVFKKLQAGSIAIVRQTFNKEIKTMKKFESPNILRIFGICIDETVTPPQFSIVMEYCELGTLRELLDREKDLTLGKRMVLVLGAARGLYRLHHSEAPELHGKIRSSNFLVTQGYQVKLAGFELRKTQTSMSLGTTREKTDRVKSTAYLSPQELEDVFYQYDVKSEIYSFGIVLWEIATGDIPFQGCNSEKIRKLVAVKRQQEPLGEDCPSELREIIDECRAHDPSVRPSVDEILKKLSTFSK
As to the kind of experiment: Inhibition of MLKL in human HeLa cells lysate at 10 uM pre incubated for 15 mins followed by ADP acyl phosphate probe addition and measured after 10 mins by LC-MS/MS analysis relative to control. To be noted: time 25.0 min. The assay is classed as subcellular.

A short description of assay [7]: Inhibition of PCTAIRE2/3 in human HeLa cells lysate at 10 uM pre incubated for 15 mins followed by ADP acyl phosphate probe addition and measured after 10 mins by LC-MS/MS analysis relative to control. To be noted: 25 min, condition cancer.
Assay [8] deals with Tyrosine-protein kinase Fyn (Homo sapiens, UniProt P06241). As to the kind of experiment: Inhibition of FYN in human HeLa cells lysate at 10 uM pre incubated for 15 mins followed by ADP acyl phosphate probe addition and measured after 10 mins by LC-MS/MS analysis relative to control. The assay is classed as subcellular. To be noted: time 25.0 min.
Tyrosine-protein kinase Fyn, sequence (P06241 2-537 limits assumed): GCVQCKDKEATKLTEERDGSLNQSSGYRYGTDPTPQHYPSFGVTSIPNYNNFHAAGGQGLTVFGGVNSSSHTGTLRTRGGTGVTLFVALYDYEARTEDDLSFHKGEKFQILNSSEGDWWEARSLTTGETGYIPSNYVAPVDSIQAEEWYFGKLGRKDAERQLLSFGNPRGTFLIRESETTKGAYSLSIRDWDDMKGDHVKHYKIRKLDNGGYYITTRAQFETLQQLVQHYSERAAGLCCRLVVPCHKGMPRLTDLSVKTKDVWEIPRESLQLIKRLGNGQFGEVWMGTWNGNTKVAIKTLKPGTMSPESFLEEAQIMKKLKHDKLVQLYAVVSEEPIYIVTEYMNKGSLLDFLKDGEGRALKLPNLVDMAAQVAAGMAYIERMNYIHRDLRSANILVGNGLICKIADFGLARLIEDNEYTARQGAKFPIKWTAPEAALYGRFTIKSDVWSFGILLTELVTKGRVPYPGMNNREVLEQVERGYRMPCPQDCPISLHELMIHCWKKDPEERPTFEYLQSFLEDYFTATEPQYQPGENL
Assay [9] has as its target Calcium/calmodulin-dependent protein kinase kinase 1 (Homo sapiens, UniProt Q8N5S9). In words: Inhibition of CAMKK1 in human HeLa cells lysate at 2 uM pre incubated for 15 mins followed by ADP acyl phosphate probe addition and measured after 10 mins by LC-MS/MS analysis relative to control. To be noted: time 25.0 min. The format is subcellular. The procedure, abridged:
as §1

In assay [10] the target is T2, Dual specificity mitogen-activated protein kinase kinase 5 (Homo sapiens) (UniProt Q13163).
T2 sequence (whole entry): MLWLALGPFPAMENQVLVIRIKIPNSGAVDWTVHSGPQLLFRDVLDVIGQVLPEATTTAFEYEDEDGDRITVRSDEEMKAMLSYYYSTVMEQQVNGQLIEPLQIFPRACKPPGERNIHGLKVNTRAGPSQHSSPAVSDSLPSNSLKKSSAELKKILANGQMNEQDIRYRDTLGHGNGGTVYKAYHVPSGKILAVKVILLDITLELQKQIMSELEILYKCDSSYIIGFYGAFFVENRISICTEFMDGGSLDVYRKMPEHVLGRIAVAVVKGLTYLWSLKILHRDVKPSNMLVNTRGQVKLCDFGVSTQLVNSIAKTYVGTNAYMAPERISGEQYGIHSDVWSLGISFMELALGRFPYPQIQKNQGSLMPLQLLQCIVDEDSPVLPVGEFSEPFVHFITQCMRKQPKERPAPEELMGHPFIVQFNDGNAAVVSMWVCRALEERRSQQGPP
In words: Inhibition of MAP2K5 in human HeLa cells lysate at 2 uM pre incubated for 15 mins followed by ADP acyl phosphate probe addition and measured after 10 mins by LC-MS/MS analysis relative to control. The assay is classed as subcellular. The following applies: time 25.0 min.

The target in assay [11] is Serine/threonine-protein kinase ATR (Homo sapiens, UniProt Q13535). As to the kind of experiment: Inhibition of ATR in human HeLa cells lysate at 10 uM pre incubated for 15 mins followed by ATP acyl phosphate probe addition and measured after 10 mins by LC-MS/MS analysis relative to control. The format is subcellular. The following applies: time 25.0 min. Put shortly:
as §2

Assay [12] deals with Mitogen-activated protein kinase 14 (Homo sapiens, UniProt Q16539). As to the kind of experiment: Inhibition of P38alpha interaction site in human HeLa cells lysate at 10 uM pre incubated for 15 mins followed by ATP acyl phosphate probe addition and measured after 10 mins by LC-MS/MS analysis relative to control. The assay is classed as subcellular. The following applies: time 25.0 min.
Mitogen-activated protein kinase 14, sequence (Q16539 whole entry): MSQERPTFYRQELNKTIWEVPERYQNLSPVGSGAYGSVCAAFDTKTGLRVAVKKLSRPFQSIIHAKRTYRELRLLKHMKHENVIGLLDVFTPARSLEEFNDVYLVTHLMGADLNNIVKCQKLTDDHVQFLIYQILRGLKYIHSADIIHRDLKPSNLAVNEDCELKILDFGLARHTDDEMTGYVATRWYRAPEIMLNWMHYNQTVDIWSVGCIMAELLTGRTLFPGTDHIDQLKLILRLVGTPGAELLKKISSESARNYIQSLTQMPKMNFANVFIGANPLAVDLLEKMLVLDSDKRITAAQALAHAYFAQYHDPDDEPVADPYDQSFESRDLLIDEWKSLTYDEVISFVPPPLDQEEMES

Serine/threonine-protein kinase ATR, sequence (Q13535 whole entry, looked up): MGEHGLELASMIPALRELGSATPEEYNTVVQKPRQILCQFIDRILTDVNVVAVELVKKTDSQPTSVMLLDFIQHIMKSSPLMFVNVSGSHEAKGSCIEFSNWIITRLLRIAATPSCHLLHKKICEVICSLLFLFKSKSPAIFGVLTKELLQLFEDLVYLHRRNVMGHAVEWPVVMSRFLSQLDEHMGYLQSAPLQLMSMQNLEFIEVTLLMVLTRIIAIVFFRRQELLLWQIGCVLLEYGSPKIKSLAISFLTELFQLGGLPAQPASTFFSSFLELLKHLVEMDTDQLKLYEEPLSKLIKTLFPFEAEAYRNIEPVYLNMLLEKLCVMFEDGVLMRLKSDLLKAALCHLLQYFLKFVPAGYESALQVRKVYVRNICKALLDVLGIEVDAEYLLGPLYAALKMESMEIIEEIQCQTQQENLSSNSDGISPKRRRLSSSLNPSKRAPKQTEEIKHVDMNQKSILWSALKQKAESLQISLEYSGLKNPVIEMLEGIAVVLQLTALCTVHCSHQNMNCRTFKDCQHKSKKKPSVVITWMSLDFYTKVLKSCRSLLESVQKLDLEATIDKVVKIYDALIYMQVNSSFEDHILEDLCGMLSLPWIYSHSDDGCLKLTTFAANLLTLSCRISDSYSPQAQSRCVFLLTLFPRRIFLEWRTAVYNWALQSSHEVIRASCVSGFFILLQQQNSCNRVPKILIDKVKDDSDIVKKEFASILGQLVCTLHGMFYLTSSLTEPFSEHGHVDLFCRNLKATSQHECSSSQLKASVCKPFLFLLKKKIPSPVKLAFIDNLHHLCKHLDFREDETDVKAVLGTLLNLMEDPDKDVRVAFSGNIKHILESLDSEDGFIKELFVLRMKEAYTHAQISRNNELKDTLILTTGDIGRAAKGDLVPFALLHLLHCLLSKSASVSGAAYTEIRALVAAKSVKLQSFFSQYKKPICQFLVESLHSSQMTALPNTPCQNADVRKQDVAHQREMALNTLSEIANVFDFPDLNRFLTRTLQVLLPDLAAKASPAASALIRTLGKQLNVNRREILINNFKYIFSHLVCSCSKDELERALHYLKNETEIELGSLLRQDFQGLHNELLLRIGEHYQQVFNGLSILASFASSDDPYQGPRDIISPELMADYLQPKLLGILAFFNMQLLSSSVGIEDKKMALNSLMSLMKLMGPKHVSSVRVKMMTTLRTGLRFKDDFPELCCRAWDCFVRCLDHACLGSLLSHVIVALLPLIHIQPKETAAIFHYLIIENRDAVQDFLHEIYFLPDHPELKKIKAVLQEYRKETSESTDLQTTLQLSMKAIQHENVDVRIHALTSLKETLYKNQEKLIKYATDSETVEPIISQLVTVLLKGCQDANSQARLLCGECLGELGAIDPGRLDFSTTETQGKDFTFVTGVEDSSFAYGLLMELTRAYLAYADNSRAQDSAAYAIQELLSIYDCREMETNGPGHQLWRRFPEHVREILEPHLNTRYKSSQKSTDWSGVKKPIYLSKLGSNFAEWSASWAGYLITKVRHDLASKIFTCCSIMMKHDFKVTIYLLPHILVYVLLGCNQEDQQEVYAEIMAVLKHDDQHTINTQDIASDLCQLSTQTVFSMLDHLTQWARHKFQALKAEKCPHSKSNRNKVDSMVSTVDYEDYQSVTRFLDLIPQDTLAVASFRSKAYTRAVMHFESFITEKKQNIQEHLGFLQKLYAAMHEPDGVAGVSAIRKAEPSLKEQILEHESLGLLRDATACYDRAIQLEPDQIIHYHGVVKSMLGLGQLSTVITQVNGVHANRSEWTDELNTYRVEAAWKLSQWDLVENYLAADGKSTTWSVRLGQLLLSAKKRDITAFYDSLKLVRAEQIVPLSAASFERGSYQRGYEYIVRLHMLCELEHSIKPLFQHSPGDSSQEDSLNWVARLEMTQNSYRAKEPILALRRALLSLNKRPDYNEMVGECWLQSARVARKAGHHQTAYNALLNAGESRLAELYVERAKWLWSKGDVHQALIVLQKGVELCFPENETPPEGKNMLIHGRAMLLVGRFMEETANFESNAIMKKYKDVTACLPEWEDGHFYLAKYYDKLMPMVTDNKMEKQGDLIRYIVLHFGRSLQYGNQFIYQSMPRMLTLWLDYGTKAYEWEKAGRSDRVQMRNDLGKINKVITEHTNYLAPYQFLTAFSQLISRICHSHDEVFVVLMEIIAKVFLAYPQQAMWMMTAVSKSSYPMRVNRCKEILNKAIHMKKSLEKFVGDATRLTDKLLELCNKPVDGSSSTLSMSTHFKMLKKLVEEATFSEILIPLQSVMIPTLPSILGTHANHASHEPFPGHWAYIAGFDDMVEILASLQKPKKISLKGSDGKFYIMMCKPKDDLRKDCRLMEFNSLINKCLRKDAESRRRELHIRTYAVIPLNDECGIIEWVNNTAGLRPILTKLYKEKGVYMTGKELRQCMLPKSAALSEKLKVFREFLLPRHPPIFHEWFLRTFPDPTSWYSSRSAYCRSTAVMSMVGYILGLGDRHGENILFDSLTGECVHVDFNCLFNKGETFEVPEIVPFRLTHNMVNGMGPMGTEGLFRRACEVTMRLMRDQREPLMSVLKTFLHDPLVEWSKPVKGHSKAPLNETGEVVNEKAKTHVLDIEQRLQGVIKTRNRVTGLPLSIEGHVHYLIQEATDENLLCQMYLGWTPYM
Calcium/calmodulin-dependent protein kinase kinase 1, sequence (Q8N5S9 whole entry, looked up): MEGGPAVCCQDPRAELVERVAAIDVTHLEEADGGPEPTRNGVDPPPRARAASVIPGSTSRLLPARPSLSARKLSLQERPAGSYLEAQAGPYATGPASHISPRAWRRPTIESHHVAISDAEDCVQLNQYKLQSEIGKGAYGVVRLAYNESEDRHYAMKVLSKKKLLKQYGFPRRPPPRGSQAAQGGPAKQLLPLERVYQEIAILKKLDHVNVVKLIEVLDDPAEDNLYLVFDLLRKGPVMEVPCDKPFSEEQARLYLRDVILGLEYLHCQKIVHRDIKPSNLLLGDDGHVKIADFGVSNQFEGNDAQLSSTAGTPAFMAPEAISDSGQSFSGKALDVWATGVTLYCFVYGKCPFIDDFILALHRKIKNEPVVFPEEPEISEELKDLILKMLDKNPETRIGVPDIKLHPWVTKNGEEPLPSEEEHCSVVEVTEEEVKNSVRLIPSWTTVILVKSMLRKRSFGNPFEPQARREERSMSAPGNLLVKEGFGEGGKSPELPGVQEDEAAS

Take `CCOc1cc(N2CCC(O)CC2)ccc1Nc1ncc2c(n1)N(C)c1ccccc1C(=O)N2C`: the IC50 in assay [1] and in [2] was more than 50 µM in each case. The inhibition in assay [3] is 14.1%; in assay [4], 12%; in assay [5], -1.9%; in assay [6], 12%; in [8] it was 11.9%; in assay [9], -5.2%. Moreover, the inhibition turned out to be 19.1% in assay [10], 6.7% in [11] and 17.4% in assay [12]. Further, in assay [7], the inhibition at 10 µM is -4.4%.

For orientation: IC50 means the concentration needed to halve the response being measured. Read a high IC50 as weaker potency. A word on the inhibition: it is the change of the read-out against control, counted positive when it falls.
